Laboratory results taken from ChEMBL document CHEMBL2380270, “Radiosynthesis and first evaluation in mice of [(18)F]NS14490 for molecular imaging of α7 nicotinic acetylcholine receptors” (Bioorg Med Chem, 2013).

What was measured:
Kidney [1] = assay: Biodistribution in CD1 mouse kidney at 200 to 300 kBq, iv measured at 30 mins by gamma counting analysis; assay type: ADME, organism-based; conditions: in vivo, 0.5 h
Summary of the method: (§1)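 Female CD-1 mice, 200–300 kBq radiotracer given iv, n = 3 per time point. Animals anaesthetised for blood and urine sampling, then killed by cervical dislocation at 5, 15, 30 or 60 min p.i. Organs removed, weighed and gamma-counted; uptake expressed as % injected dose per g wet tissue.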

Mus musculus [2] = assay: Biodistribution in CD1 mouse thymus at 200 to 300 kBq, iv measured at 15 mins by gamma counting analysis; assay type: ADME, organism-based; conditions: in vivo, 0.25 h
Summary of the method: (§2)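 Female CD-1 mice received 200–300 kBq [18F]radiotracer intravenously. Blood and urine were sampled under anaesthesia, then mice were killed by cervical dislocation at 5, 15, 30 or 60 min p.i. (n = 3; control at 60 min n = 7). Organs were removed and weighed, activity was gamma-counted, and uptake was expressed as % injected dose per g wet tissue.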

Urinary bladder [3] = assay: Biodistribution in CD1 mouse bladder at 200 to 300 kBq, iv measured at 15 mins by gamma counting analysis; assay type: ADME, organism-based; conditions: in vivo, 0.25 h; summary of the method: as §1
Mus musculus [4] = assay: Biodistribution in CD1 mouse small intestine at 200 to 300 kBq, iv measured at 60 mins by gamma counting analysis in presence of SSR180711; assay type: ADME, organism-based; conditions: in vivo, 1 h
Summary of the method: (§3)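 Blocking design in female CD-1 mice, n = 7 per group. The blocker was given at 10 mg kg^-1 i.p. in 0.9% saline 10 min before i.v. 200–300 kBq [18F]radiotracer. Mice were killed at 60 min p.i. and organs weighed and gamma-counted as % ID per g wet weight. Blocked groups were compared with controls by two-tailed independent Student's t test.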

Mus musculus [5] = assay: Biodistribution in CD1 mouse large intestine at 200 to 300 kBq, iv measured at 60 mins by gamma counting analysis; assay type: ADME, organism-based; conditions: in vivo, 1 h; summary of the method: as §1
Muscle tissue [6] = assay: Biodistribution in CD1 mouse muscle at 200 to 300 kBq, iv measured at 15 mins by gamma counting analysis; assay type: ADME, organism-based; conditions: in vivo, 0.25 h; summary of the method: as §2
Lung [7] = assay: Biodistribution in CD1 mouse lung at 200 to 300 kBq, iv measured at 60 mins by gamma counting analysis in presence of SSR180711; assay type: ADME, organism-based; conditions: in vivo, 1 h; summary of the method: as §3
Femur [8] = assay: Biodistribution in CD1 mouse femur at 200 to 300 kBq, iv measured at 30 mins by gamma counting analysis; assay type: ADME, organism-based; conditions: in vivo, 0.5 h; summary of the method: as §1
Zone of skin = assay: Biodistribution in CD1 mouse skin at 200 to 300 kBq, iv measured at 5 mins by gamma counting analysis; assay type: ADME, organism-based; conditions: in vivo; summary of the method: as §2
Mus musculus [9] = assay: Biodistribution in CD1 mouse thymus at 200 to 300 kBq, iv measured at 60 mins by gamma counting analysis in presence of SSR180711; assay type: ADME, organism-based; conditions: in vivo, 1 h
Summary of the method: (§4)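 Female CD-1 mice given 200–300 kBq tracer intravenously. Animals anaesthetised for blood and urine sampling, then killed by cervical dislocation at 5, 15, 30 or 60 min (n = 3 per time; n = 7 at 60 min). Organs removed and weighed, activity gamma-counted, expressed as % injected dose per g wet weight. Blocking arm: 10 mg/kg i.p. in 0.9% saline, 10 min before tracer; two-tailed unpaired t test versus control.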

Spleen = assay: Biodistribution in CD1 mouse spleen at 200 to 300 kBq, iv measured at 15 mins by gamma counting analysis; assay type: ADME, organism-based; conditions: in vivo, 0.25 h; summary of the method: as §2
[10] = Biodistribution in CD1 mouse urine at 200 to 300 kBq, iv measured at 15 mins by gamma counting analysis; assay type: ADME, organism-based; conditions: in vivo, 0.25 h; summary of the method: as §4
Kidney [11] = assay: Biodistribution in CD1 mouse kidney at 200 to 300 kBq, iv measured at 60 mins by gamma counting analysis; assay type: ADME, organism-based; conditions: in vivo, 1 h; summary of the method: as §1
Mus musculus [12] = assay: Biodistribution in CD1 mouse adrenal at 200 to 300 kBq, iv measured at 30 mins by gamma counting analysis; assay type: ADME, organism-based, Adrenal gland; conditions: in vivo, 0.5 h; summary of the method: as §1
Stomach = assay: Biodistribution in CD1 mouse stomach at 200 to 300 kBq, iv measured at 15 mins by gamma counting analysis; assay type: ADME, organism-based; conditions: in vivo, 0.25 h; summary of the method: as §2
[13] = Biodistribution in CD1 mouse urine at 200 to 300 kBq, iv measured at 5 mins by gamma counting analysis; assay type: ADME, organism-based; conditions: in vivo; summary of the method: as §4
Blood = assay: Biodistribution in CD1 mouse blood at 200 to 300 kBq, iv measured at 30 mins by gamma counting analysis; assay type: ADME, organism-based; conditions: in vivo, 0.5 h; summary of the method: as §1
Mus musculus [14] = assay: Biodistribution in CD1 mouse small intestine at 200 to 300 kBq, iv measured at 5 mins by gamma counting analysis; assay type: ADME, organism-based; conditions: in vivo; summary of the method: as §2
Pancreas [15] = assay: Biodistribution in CD1 mouse pancreas at 200 to 300 kBq, iv measured at 60 mins by gamma counting analysis in presence of SSR180711; assay type: ADME, organism-based; conditions: in vivo, 1 h; summary of the method: as §3
Femur [16] = assay: Biodistribution in CD1 mouse femur at 200 to 300 kBq, iv measured at 60 mins by gamma counting analysis in presence of SSR180711; assay type: ADME, organism-based; conditions: in vivo, 1 h
Summary of the method: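 Blocking study in female CD-1 mice, n = 7 per blocker, with a matching control group. SSR180711 or NS6740 given at 10 mg kg⁻¹ ip in 0.9% saline 10 min before iv radiotracer (200–300 kBq). Organs taken at 60 min p.i., weighed and gamma-counted; uptake as % ID per g wet weight. Compared with control by two-tailed independent Student's t test.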

Urinary bladder [17] = assay: Biodistribution in CD1 mouse bladder at 200 to 300 kBq, iv measured at 30 mins by gamma counting analysis; assay type: ADME, organism-based; conditions: in vivo, 0.5 h; summary of the method: as §1
Mus musculus [18] = assay: Biodistribution in CD1 mouse thymus at 200 to 300 kBq, iv measured at 60 mins by gamma counting analysis; assay type: ADME, organism-based; conditions: in vivo, 1 h; summary of the method: as §4
Lung [19] = assay: Biodistribution in CD1 mouse lung at 200 to 300 kBq, iv measured at 60 mins by gamma counting analysis; assay type: ADME, organism-based; conditions: in vivo, 1 h; summary of the method: as §2
Muscle tissue [20] = assay: Biodistribution in CD1 mouse muscle at 200 to 300 kBq, iv measured at 30 mins by gamma counting analysis; assay type: ADME, organism-based; conditions: in vivo, 0.5 h; summary of the method: as §2
Pancreas [21] = assay: Biodistribution in CD1 mouse pancreas at 200 to 300 kBq, iv measured at 5 mins by gamma counting analysis; assay type: ADME, organism-based; conditions: in vivo; summary of the method: as §2

O=C(Oc1ccc(Br)cc1)N1CCN2CCC1CC2 [SSR180711]
Drug uptake (Kidney [1]): 8.5 % ID/g
Drug uptake (Mus musculus [2]): 2.98 % ID/g
Drug uptake (Urinary bladder [3]): 2.19 % ID/g
Drug uptake (Mus musculus [4]): 15.9 % ID/g
Drug uptake (Mus musculus [5]): 5.02 % ID/g
Drug uptake (Muscle tissue [6]): 1.88 % ID/g
Drug uptake (Lung [7]): 4.41 % ID/g
Drug uptake (Femur [8]): 1.48 % ID/g
Drug uptake (Zone of skin): 0.81 % ID/g
Drug uptake (Mus musculus [9]): 2.47 % ID/g
Drug uptake (Spleen): 8.23 % ID/g
Drug uptake [10]: 122 % ID/g
Drug uptake (Kidney [11]): 10.4 % ID/g
Drug uptake (Mus musculus [12]): 4.61 % ID/g
Drug uptake (Stomach): 5.45 % ID/g
Drug uptake [13]: 23.9 % ID/g
Drug uptake (Blood): 1.01 % ID/g
Drug uptake (Mus musculus [14]): 3.44 % ID/g
Drug uptake (Pancreas [15]): 2.96 % ID/g
Drug uptake (Femur [16]): 1.43 % ID/g
Drug uptake (Urinary bladder [17]): 2.08 % ID/g
Drug uptake (Mus musculus [18]): 2.75 % ID/g
Drug uptake (Lung [19]): 4.88 % ID/g
Drug uptake (Muscle tissue [20]): 1.26 % ID/g
Drug uptake (Pancreas [21]): 5.16 % ID/g
